# Bioassay records: PubChem, several laboratories
# Shown are actives, neighbours in structure and some others; about 2.2% of the full set was active somewhere.
# PAD4 inh: inhibitors of human PAD4; Q9UM07; recombinant PAD4, RCA probe fluorescence polarization; inhibition, % at 6.36 µM; 330,000 tested, 0.41% active; AID 485272;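 active = percent inhibition above a cutoff equal to the mean of all tested compounds plus 3 SD, cut at about 15% in these data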;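 also: 0% = PAD4 with RCA probe and DMSO and 100% = probe without PAD4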
# Target sequence (Q9UM07 whole entry, looked up): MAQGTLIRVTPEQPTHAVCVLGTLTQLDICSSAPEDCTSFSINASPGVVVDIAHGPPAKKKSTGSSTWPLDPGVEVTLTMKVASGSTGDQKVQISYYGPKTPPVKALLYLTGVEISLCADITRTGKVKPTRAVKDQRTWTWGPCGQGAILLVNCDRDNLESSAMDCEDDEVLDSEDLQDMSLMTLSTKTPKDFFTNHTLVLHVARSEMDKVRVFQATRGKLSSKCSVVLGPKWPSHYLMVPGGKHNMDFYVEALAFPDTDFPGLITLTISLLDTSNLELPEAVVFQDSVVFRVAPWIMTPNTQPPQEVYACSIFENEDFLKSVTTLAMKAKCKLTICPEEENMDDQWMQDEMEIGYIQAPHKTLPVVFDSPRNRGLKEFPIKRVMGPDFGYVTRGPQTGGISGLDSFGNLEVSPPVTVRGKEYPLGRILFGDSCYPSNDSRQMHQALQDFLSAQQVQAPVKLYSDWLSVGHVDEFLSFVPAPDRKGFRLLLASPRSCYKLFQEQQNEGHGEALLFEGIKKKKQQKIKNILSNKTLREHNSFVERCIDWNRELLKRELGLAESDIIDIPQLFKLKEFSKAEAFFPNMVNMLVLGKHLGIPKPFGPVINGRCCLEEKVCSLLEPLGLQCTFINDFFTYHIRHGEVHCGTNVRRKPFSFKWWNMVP
# Apaf-1 inh: human Apaf-1 inhibition; reconstituted apoptosome caspase-3 activity, DEVD-Rh110 fluorescence; O14727; inhibition, % at 20 µM; 330,000 tested, 0.71% active; AID 489030; active = inhibition of at least 40% at 20 µM;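 also: plate controls were DMSO wells for no effect and DEVD-CHO caspase inhibitor wells for full effect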
#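 Medium: Hepes buffer, pH 7.5 / System: biochemical Apaf-1 apoptosome reconstitution / Measured by: Rh110 fluorescence, excitation 480 nm, emission 540 nm / Times: compound with Apaf-1, dATP, procaspase-3 30 min, then 50 min reaction, room temperature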
# UBC9 SUMO inh: blocks human SUMOylation mediated by UBC9; HTRF SUMOylation assay, SAE1/SAE2 + UBC9, in vitro; inhibition, % at 35 µM; 290,000 tested, 0.36% active; in the data active = inhibition above about 50%, passing the limit was not always enough
# GSTO1 inh: blocks human GSTO1 in RBBP9 counter-screen | P78417 | recombinant GSTO1, activity-based probe fluorescence polarization | inhibition, % at 5.96 µM | 300,000 tested, 1.1% active;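 active = inhibition above the campaign mean inhibition plus 3 SD, cut at about 35% in these data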;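 also: 0% = GSTO1-1 with DMSO and 100% = wells lacking GSTO1-1 enzyme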
# UBC13 polyUb: blocks human UBC13 polyubiquitin chain formation; P61088; inhibition, % at 20 µM; 330,000 tested, 0.47% active; AID 485273; TR-FRET; in the data active = inhibition above about 45%, passing the limit was not always enough
# Rin1-Abl PPI inh: inhibitors of human Rin1-Abl protein interaction. 360,000 tested, 0.4% active. inhibition, % at 7.35 µM. P00519+Q13671. TR-FRET Rin1/Abl binding, biochemical; in the data active = inhibition above about 5%, passing the limit was not always enough
# Apaf-1 inh conf2: confirmation of Apaf-1 inhibitors. shares compounds with Apaf-1 inh. reconstituted apoptosome, caspase-3 DEVD-Rh110 fluorescence. inhibition, % at 20 µM. 1,800 tested, 25% active;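 active = mean inhibition of at least 40% at 20 µM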;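 also: plate controls were DMSO wells for no effect and DEVD-CHO caspase inhibitor control wells for full effect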
# Rh110 quench: interferes with Rh110 fluorescence, flagging false Apaf-1 inhibitors; AID 504615; Rh110 fluorescence interference, quenched caspase reaction; shares compounds with Apaf-1 inh; 1,800 tested, under 10 active; activation (fluorescence interference), % at 20 µM;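 active = signal rise of 40% or more at 20 µM, treated as a fluorescence artifact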
# Fluor interf inh: counter-screen for Apaf-1 inhibitors: fluorescence interference, dose response; shares compounds with Apaf-1 inh; AID 588538; IC50, µM; 460 tested, under 10 active; fluorescence interference counterscreen, Apaf-1 assay format; call rule not given here
# Starred values were filed as active, the others as inactive; · = not tested or not shown.
SMILES,PAD4 inh,Apaf-1 inh,UBC9 SUMO inh,GSTO1 inh,UBC13 polyUb,Rin1-Abl PPI inh,Apaf-1 inh conf2,Rh110 quench,others
COCc1ccc(CN2CCC(C(=O)Nc3cccc(-c4cccc(Cl)c4)c3)CC2)o1,3,49*,-16,-13,29,-3,17,8,
COc1ccccc1C(=O)NC(CCSC)C(=O)N1CCC(Cc2ccccc2)CC1 (configuration not stated),-1,44*,·,-3,11,0,29,0,
CCCN(CC(=O)Nc1ccccc1OC)C(=O)CSc1ccc(Br)cc1C,-6,57*,·,·,36,1,40*,4,Fluor interf inh=>100
Cn1c(C(=O)N2CCN(c3nc4ccccc4s3)CC2)cc2sccc21,-2,41*,-26,-3,7,-1,33,3,
CC1=C(CC(=O)c2ccccc2)C(=O)c2ccccc2C1=O,4,45*,30,51*,-35,-3,40*,8,Fluor interf inh=>100
CC(C)(C)c1ccc(OCCOc2ccc(C(C)(C)C)cc2NC=O)c(NC=O)c1,8,41*,-24,-8,-4,3,35,6,
CCN(C(=O)COC(=O)CCNS(=O)(=O)c1ccccc1F)c1c(N)n(Cc2ccccc2)c(=O)[nH]c1=O,1,-8,·,·,10,-1,·,·,
CS(=O)(=O)c1nc(-c2ccc(Br)cc2)cc(-c2ccccc2)c1C#N,-10,47*,3,-7,10,-12,59*,4,Fluor interf inh=>100
CCCCNC(=O)C1(C)CCN1C(=O)c1sccc1C (configuration not stated),·,·,·,·,·,-5,·,·,
O=C(C1CCC(=O)N(C2CC2)C1)N1CCC(Oc2cccc(C(F)(F)F)c2)CC1 (configuration not stated),·,-10,0,·,6,0,·,·,
CCOc1ccc(NS(=O)(=O)c2ccc(C(=O)N(CC)CC(=O)NCc3cccs3)cc2)cc1,0,61*,17,6,38,0,29,-3,
Cc1cc(C)nc(SCC(=O)Nc2ccc(S(=O)(=O)Nc3onc(C)c3C)cc2)n1,-3,-2,-3,2,-2,-2,·,·,
CN(C)CCCNC(=O)C[C@H]1C[C@H](C(=O)N2CCOCC2)[C@@]2(CCC3CCCC3)c3[nH]c4cc(-c5ccco5)ccc4c3CCN2C1=O,8,67*,·,·,·,-4,28,3,
CC(=O)COC(=O)c1cc(-c2ccc(C)cc2)nc2ccccc12,0,4,-5,4,15,1,·,·,
C[C@H](CO)N1C[C@H](C)[C@@H](CN(C)S(=O)(=O)c2ccc3ccccc3c2)OCc2cnnn2CCCC1=O,·,·,·,·,·,0,·,·,
COc1ccc(S(=O)(=O)NCc2ccc3c(c2)cc(C)n3C)cc1,4,51*,-12,0,-4,-2,17,3,
CCOC(=O)C1CCCN(C(=O)C2COc3ccccc3O2)C1 (configuration not stated),·,·,·,·,·,1,·,·,
CNC(=O)c1c(NC(=O)c2ccc(N3C(=O)CCC3=O)cc2)sc2c1CCCC2,-3,-1,-1,8,-2,-4,·,·,
CCOC(=O)c1nc2sc(C)c(C)c2c(=O)[nH]1,4,-13,43,-10,10,-4,·,·,
COCCNC(=O)C1(C)CCCN(C(=O)c2ccc(F)cc2Cl)C1 (configuration not stated),·,·,·,·,·,-1,·,·,
COc1ccccc1N1C(=O)N(C(C)=O)C2C1Nc1ccccc1N2C (configuration not stated),-5,83*,26,18,-38,7,25,11,
CC(=O)c1ccc(NC(=O)CC2Nc3cccc4cccc(c34)NC2=O)cc1 (configuration not stated),-8,89*,96*,41*,-29,3,16,3,
Cc1ccc(-c2nn3c(C)nnc3c3ccccc23)cc1S(=O)(=O)NCc1ccco1,0,44*,16,-6,5,1,61*,5,Fluor interf inh=>100
COc1ccc(-n2nc3c(c2NC(=O)C(C)Cl)CSC3)cc1 (configuration not stated),0,7,13,2,-11,-1,·,·,
